The source made the active and inactive calls. The calls are words filed in the database; no cut-off is given here.
Key:
[1] = Cytotoxicity against human U87MG cells after 48 hrs by resazurin assay; format: functional, cell-based, U-87MG ATCC; conditions: U-87 MG
In short: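 U87MG glioblastoma cells treated with compounds; viability read by resazurin 48 h after treatment. IC50 from triplicate experiments, reported as mean and s.d.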

A549 [2] = assay: Induction of cell death in human A549 cells assessed as stabilization of p53 at 0.025 to 0.5 uM after 24 hrs by immunoblot assay; format: functional, cell-based
[3] = biological target: T1, Ubl carboxyl-terminal hydrolase 18 (Homo sapiens) (UniProt Q9UMW8); assay: Inhibition of USP18 (unknown origin) expressed in human A549 cells coexpressing ISG15-GFP assessed as reduction in free GFP at 25 to 100 nM after 24 hrs by immunoblot assay
T1 sequence (whole entry): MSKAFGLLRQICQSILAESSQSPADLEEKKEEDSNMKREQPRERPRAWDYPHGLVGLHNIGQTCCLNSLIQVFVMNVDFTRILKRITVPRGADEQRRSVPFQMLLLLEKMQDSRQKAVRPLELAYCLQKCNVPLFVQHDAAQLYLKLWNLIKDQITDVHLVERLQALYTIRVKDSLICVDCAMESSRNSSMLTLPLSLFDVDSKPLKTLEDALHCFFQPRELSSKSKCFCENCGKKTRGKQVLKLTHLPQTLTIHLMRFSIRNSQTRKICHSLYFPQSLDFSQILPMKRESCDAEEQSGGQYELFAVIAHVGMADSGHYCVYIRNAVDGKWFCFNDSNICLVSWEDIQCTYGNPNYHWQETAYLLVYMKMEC

A549 [4] = assay: Induction of cell death in human A549 cells assessed as accumulation of Noxa at 0.025 to 0.1 uM after 24 hrs by immunoblot assay; format: functional, cell-based
A549 [5] = assay: Induction of cell death in human A549 cells assessed as accumulation of poly-ubiquitinated proteins at 0.025 to 0.5 uM after 24 hrs by immunoblot assay; format: functional, cell-based
U-87MG ATCC = assay: Induction of cell death in human U87MG cells at 4.2 to 18.4 uM after 24 hrs by trypan blue assay in presence of zVAD-fmk; format: functional, cell-based
T98G [6] = assay: Induction of apoptosis in human T98G cells assessed as caspase activation at 0.6 to 10 uM after 24 hrs by rhodamine-based fluorescence assay; format: functional, cell-based
In short: (§1)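 U87MG or T98G cells exposed 24 h to the listed concentrations. Caspase activity was read as relative fluorescence units from the rhodamine 110 bis-(N-Z-L-aspartyl-L-glutamyl-L-valyl-aspartic acid amide) fluorogenic substrate.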

U-87 MG [7] = assay: Induction of apoptosis in human U87MG cells assessed as caspase activation at 0.6 to 10 uM after 24 hrs by rhodamine-based fluorescence assay; format: functional, cell-based; conditions: U-87MG ATCC; in short: as §1
U-87 MG [8] = assay: Induction of necrosis in human U87MG cells at 0.6 to 10 uM after 24 hrs by trypan blue assay; format: functional, cell-based; conditions: U-87MG ATCC
In short: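 U87MG cells treated 24 h at the indicated concentrations. Death scored as percent trypan blue-positive cells. Caspase activity measured in parallel with a rhodamine 110 bis-(N-Z-DEVD amide) fluorogenic substrate and read in relative fluorescence units.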

T98G [9] = assay: Induction of necrosis in human T98G cells at 0.6 to 10 uM after 24 hrs by trypan blue assay; format: functional, cell-based
In short: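 T98G cells exposed 24 h to the listed concentrations. Cell death was scored as percent of trypan blue-positive cells.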

[10] = biological target: T1, Ubl carboxyl-terminal hydrolase 18 (Homo sapiens); assay: Inhibition of USP18 (unknown origin) expressed in human A549 cells coexpressing ISG15-GFP assessed as reduction in free GFP at 1 to 5 uM after 24 hrs by immunoblot assay; format: cell-based
A549 [11] = assay: Induction of cell death in human A549 cells assessed as stabilization of p53 at 1 to 5 uM after 24 hrs by immunoblot assay; format: functional, cell-based
A549 [12] = assay: Induction of cell death in human A549 cells assessed as accumulation of poly-ubiquitinated proteins at 1 to 5 uM after 24 hrs by immunoblot assay; format: functional, cell-based
[13] = biological target: T2, Ubl carboxyl-terminal hydrolase 18 (Homo sapiens, UniProt Q9UMW8); assay: Inhibition of recombinant human USP18 (16 to 372 aa) expressed in Sf9 cells using ISG15-AMC as substrate preincubated for 30 mins before substrate addition measured after 60 mins by fluorescence assay
T2 sequence (Q9UMW8 whole entry): T1 sequence (whole entry)

[14] = biological target: Ubiquitin carboxyl-terminal hydrolase isozyme L1 (Homo sapiens) (UniProt P09936); assay: Inhibition of GST-tagged recombinant full-length UCHL1 (unknown origin) expressed in bacteria using Ub-AMC as substrate preincubated for 30 mins before substrate addition measured after 60 mins by fluorescence assay
In short: (§2)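 Purified isopeptidase activity was measured with ubiquitin-AMC as fluorogenic substrate; IC50 was derived from inhibition.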

[15] = biological target: T3, Ubiquitin carboxyl-terminal hydrolase 2 (Homo sapiens, UniProt O75604); assay: Inhibition of USP2 catalytic domain (unknown origin) expressed in bacteria using Ub-AMC as substrate preincubated for 30 mins before substrate addition measured after 60 mins by fluorescence assay; in short: as §2
T3 sequence (O75604 whole entry): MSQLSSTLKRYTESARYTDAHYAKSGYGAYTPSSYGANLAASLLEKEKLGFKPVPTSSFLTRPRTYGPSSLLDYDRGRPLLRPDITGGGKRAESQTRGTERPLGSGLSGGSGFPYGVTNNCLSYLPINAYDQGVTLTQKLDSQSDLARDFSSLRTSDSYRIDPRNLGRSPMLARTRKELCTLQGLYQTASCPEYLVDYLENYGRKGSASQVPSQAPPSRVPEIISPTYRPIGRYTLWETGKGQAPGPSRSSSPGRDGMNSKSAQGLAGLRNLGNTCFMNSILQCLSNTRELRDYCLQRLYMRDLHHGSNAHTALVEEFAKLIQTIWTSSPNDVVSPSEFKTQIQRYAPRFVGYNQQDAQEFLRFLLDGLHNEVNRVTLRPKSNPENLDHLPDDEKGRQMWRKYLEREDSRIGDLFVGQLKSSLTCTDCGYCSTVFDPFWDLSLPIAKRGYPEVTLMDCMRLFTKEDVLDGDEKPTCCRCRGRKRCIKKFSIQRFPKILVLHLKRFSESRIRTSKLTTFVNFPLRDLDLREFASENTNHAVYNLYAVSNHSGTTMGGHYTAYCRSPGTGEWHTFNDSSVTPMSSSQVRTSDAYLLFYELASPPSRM

[16] = biological target: T4, Ubiquitin carboxyl-terminal hydrolase isozyme L5 (Homo sapiens, UniProt Q9Y5K5); assay: Inhibition of GST-tagged UCHL5 (unknown origin) using Ub-AMC as substrate preincubated for 30 mins before substrate addition measured after 60 mins by fluorescence assay; in short: as §2
T4 sequence (Q9Y5K5 whole entry): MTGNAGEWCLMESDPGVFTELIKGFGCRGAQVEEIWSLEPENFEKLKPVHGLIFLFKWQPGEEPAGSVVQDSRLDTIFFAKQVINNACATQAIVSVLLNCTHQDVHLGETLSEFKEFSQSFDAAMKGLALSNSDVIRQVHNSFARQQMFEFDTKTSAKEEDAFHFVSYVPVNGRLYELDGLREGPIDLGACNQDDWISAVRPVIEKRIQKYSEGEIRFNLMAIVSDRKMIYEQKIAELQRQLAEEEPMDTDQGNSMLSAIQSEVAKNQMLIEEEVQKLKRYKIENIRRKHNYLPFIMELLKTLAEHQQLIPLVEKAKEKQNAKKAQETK

Sequence of Ubiquitin carboxyl-terminal hydrolase isozyme L1 (Homo sapiens) (P09936 whole entry, looked up): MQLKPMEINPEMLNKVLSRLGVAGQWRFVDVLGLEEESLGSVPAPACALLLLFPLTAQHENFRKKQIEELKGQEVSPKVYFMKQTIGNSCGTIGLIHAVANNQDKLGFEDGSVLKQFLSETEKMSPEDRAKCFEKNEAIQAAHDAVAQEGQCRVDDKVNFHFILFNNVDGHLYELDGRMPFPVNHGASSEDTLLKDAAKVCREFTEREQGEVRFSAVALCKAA

SMILES | IC50 [1] | further results
Cc1ccc(/C=C2\CS(=O)(=O)C/C(=C\c3ccc([N+](=O)[O-])cc3)C2=O)cc1 | 1.39 µM | –
CC(C)C[C@H](NC(=O)[C@H](Cc1ccccc1)NC(=O)c1cnccn1)B(O)O | – | Activity (A549 [2]): Active; inhibition [3]: inactive; Activity (A549 [4]): Active; Activity (A549 [5]): Active
O=C1/C(=C/c2ccccc2)CS(=O)(=O)C/C1=C\c1ccccc1 | 5.11 µM | –
Cc1ccc(/C=C2\CS(=O)(=O)C/C(=C\c3ccc(C)cc3)C2=O)cc1 | 4.74 µM | Activity (U-87MG ATCC): Active; Activity (T98G [6]): Active; Activity (U-87 MG [7]): Active; Activity (U-87 MG [8]): Active; Activity (T98G [9]): Active
N#Cc1ccc(/C=C2\CS(=O)(=O)C/C(=C\c3ccc(C#N)cc3)C2=O)cc1 | 1.35 µM | –
COc1ccc(/C=C2\CS(=O)(=O)C/C(=C\c3ccc(OC)cc3)C2=O)cc1 | 3.57 µM | –
O=C1/C(=C/c2ccc(O)cc2)CS(=O)(=O)C/C1=C\c1ccc(O)cc1 | 6.73 µM | –
O=C1/C(=C/c2ccc(Oc3ccccc3)cc2)CS(=O)(=O)C/C1=C\c1ccc(Oc2ccccc2)cc1 | 2.94 µM | –
COc1ccc(/C=C2\CS(=O)(=O)C/C(=C\c3ccc(OC)c([N+](=O)[O-])c3)C2=O)cc1[N+](=O)[O-] | 1.14 µM | –
O=C1/C(=C/c2ccc([N+](=O)[O-])cc2)CSC/C1=C\c1ccc([N+](=O)[O-])cc1 | 11.6 µM | –
O=C1/C(=C/c2ccc([N+](=O)[O-])cc2)CCC/C1=C\c1ccc([N+](=O)[O-])cc1 | 27.5 µM | –
O=C1/C(=C/c2ccc(O)cc2)CS(=O)(=O)C/C1=C\c1ccc([N+](=O)[O-])cc1 | 2.17 µM | –
O=C1/C(=C/c2ccc(F)cc2)CS(=O)(=O)C/C1=C\c1ccc(F)cc1 | 2.21 µM | –
O=C1/C(=C/c2ccc([N+](=O)[O-])cc2)C[S+]([O-])C/C1=C\c1ccc([N+](=O)[O-])cc1 (stereo not drawn) | 1.79 µM | Activity (U-87 MG [8]): Active
COc1ccc(/C=C2\CS(=O)(=O)C/C(=C\c3ccc([N+](=O)[O-])cc3)C2=O)cc1 | 2.09 µM | –
O=C1/C(=C/c2ccc([N+](=O)[O-])cc2)CC2(C/C1=C\c1ccc([N+](=O)[O-])cc1)OCCO2 | 15.3 µM | –
O=C1/C(=C/c2ccc([N+](=O)[O-])cc2)COC/C1=C\c1ccc([N+](=O)[O-])cc1 | 50.1 µM | –
O=C1/C(=C/c2ccc([N+](=O)[O-])cc2)CS(=O)(=O)C/C1=C\c1ccc([N+](=O)[O-])cc1 | 0.77 µM | inhibition [10]: Active; Activity (A549 [11]): Active; Activity (A549 [12]): Active; IC50 [13]: 33.2 µM; inhibition [14]: inactive; IC50 [15]: 32.6 µM; Activity (U-87 MG [8]): Active; IC50 [16]: 13.6 µM
O=C1/C(=C/c2cccc([N+](=O)[O-])c2)CS(=O)(=O)C/C1=C\c1cccc([N+](=O)[O-])c1 | 0.76 µM | –
O=C1/C(=C/c2ccc([N+](=O)[O-])cc2)CNC/C1=C\c1ccc([N+](=O)[O-])cc1 | 7.15 µM | –
CCOC(=O)C1C/C(=C\c2ccc([N+](=O)[O-])cc2)C(=O)/C(=C/c2ccc([N+](=O)[O-])cc2)C1 (stereo not drawn) | 2.47 µM | –

Reference: ChEMBL document CHEMBL3407395, “Synthesis, characterization, and optimization for in vivo delivery of a nonselective isopeptidase inhibitor as new antineoplastic agent” (J Med Chem, 2015)
